Measurements from PMC6745485 (Heliyon, 2019).
Values joined by “and” are separate entries in the source; they are usually repeats but may differ in a detail not shown here. Equal entries are not always repeated. “Also recorded” adds a separate entry of the source. Where two headings read alike, the source gives them in different places.

How the values were obtained:
mouse PPARα = conditions: among 12 pyrethroid pesticides; ref Takeuchi et al., 2006; cited from earlier work
rat CAR [1] = biological target: T1, rat CAR (Rattus norvegicus, UniProt Q9QUS1); assay type: cell-based; conditions: 3–10 μM
T1 sequence (Q9QUS1 1-358): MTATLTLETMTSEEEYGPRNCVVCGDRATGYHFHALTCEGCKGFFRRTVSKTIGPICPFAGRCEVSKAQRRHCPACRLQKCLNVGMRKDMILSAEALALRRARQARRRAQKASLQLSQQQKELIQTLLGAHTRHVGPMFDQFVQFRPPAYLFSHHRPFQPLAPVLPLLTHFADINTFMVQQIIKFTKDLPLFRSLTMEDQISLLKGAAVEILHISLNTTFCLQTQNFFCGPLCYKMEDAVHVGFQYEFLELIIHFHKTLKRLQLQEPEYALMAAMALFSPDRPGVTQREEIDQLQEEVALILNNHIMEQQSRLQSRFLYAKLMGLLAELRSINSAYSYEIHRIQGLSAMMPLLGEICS
In short: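 Microsomal mix: NADPH-generating system plus PB/MC-induced male SD rat liver microsomes (60 mg protein) in pH 7.4 phosphate, 30 min, 37 °C; boiled-microsome control. Extracts dried, redissolved in DMSO, diluted into serum-free medium. CAR-transfected COS-1 cells dosed 12 h after transfection, 24 h exposure. Firefly/Renilla luciferase read as fold vs vehicle; 3 experiments, Student's t-test vs boiled.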

human CAR = conditions: cited from earlier work
rat PXR [2] = biological target: T2, rat PXR (Rattus norvegicus, UniProt Q9R1A7); assay type: cell-based; conditions: microsomes of PB- and MC-treated rats, NADPH, vs boiled microsomes
T2 sequence (Q9R1A7 1-431): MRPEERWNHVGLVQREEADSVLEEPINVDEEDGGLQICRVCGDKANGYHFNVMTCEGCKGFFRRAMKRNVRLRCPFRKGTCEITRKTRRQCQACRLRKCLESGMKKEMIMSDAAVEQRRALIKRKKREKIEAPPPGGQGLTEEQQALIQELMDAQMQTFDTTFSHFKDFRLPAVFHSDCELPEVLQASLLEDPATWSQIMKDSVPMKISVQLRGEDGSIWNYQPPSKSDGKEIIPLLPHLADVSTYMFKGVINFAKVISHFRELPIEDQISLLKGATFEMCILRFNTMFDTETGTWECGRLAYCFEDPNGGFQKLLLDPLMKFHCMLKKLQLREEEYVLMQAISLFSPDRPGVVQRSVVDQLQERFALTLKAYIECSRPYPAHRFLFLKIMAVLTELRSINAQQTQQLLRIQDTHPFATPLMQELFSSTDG
In short: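 Test compound (1 μmol) incubated 30 min at 37 °C in 0.1 M K,Na-phosphate pH 7.4. Mix held an NADPH-generating system and liver microsomes (60 mg protein) from male SD rats given PB 80 mg/kg i.p. plus MC 25 mg/kg p.o. daily for 3 d. Boiled microsomes were the control. Ethyl acetate extract went into DMSO and onto transfected COS-1 cells for 24 h. Normalized firefly/Renilla fold vs vehicle; n=3, t-test.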

rat PPARα = biological target: T3, rat PPARα (Rattus norvegicus, UniProt P37230); experiment: Rat PPARα reporter gene assay in COS-1 cells; assay type: cell-based; conditions: concentration showing 20% of the agonistic activity of 30 μM BZF; ±SD
T3 sequence (P37230 1-468): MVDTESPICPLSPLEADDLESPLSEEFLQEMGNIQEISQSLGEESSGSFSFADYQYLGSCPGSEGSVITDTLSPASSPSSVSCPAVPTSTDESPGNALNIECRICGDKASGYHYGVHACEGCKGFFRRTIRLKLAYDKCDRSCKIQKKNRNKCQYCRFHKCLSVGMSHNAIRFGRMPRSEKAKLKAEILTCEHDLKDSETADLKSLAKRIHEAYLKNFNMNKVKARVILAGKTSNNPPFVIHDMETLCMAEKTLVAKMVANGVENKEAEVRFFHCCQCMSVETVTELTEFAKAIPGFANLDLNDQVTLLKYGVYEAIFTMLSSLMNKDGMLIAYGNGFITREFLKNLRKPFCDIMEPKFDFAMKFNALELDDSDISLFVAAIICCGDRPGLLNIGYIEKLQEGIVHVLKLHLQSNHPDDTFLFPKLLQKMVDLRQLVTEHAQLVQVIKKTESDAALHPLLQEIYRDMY

mouse CAR = conditions: cited from earlier work
rat PXR [3] = biological target: T2, rat PXR; experiment: Rat PXR reporter gene assay in COS-1 cells; assay type: cell-based; conditions: concentration showing 20% of the agonistic activity of 1 μM PCN; ±SD
In short: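 COS-1 cells (1×10^4/well) co-transfected with rat PXR expression, reporter and Renilla control plasmids via jetPEI. After 24 h, test compound or 0.1% DMSO added in serum-free D-MEM for 24 h. Dual-luciferase read-out, firefly normalized to Renilla, fold vs vehicle. REC20: concentration reaching 20% of 1 μM PCN activity. Mean ± SD, ≥3 experiments in duplicate; Dunnett's test.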

rat CAR [4] = biological target: T1, rat CAR; experiment: Rat CAR reporter gene assay in COS-1 cells; assay type: cell-based

Compound | Mouse PPARα activation (mouse PPARα) | Change of CAR inverse agonistic activity after incubation with liver microsomes (rat CAR [1]) | Human CAR agonistic activity (human CAR; ref Abass et al. (2012)) | Human CAR agonistic activity (human CAR; ref Baldwin and Roling (2009)) | Change of PXR activity upon incubation with rat liver microsomes (rat PXR [2]) | Agonistic activity REC20 PPARα (rat PPARα) | Mouse CAR agonistic activity (mouse CAR; ref Abass et al. (2012)) | Mouse CAR agonistic activity (mouse CAR; ref Baldwin and Roling (2009)) | Agonistic activity REC20 PXR (rat PXR [3]) | Effect on CAR activation induced by artemisinin (rat CAR [4]; artemisinin 10 μM, test compound 0.1–30 μM) | Agonistic activity REC20 CAR (rat CAR [4]; concentration showing 20% of the agonistic activity of 30 μM artemisinin, ±SD) | Inverse agonistic activity RIC20 CAR (rat CAR [4]; concentration showing 80% of the activity of the vehicle control, ±SD) | CAR inverse agonistic activity (in words) (rat CAR [4]; up to 30 μM)
pyrethrin | activated mouse PPARα | – | – | – | – | – | – | – | – | – | – | – | –
CC(C)C(C(=O)OC(C#N)c1cccc(Oc2ccccc2)c1)c1ccc(Cl)cc1 (stereo not shown) [fenvalerate] | – | tended to decrease | possessed agonistic activity | agonists | markedly decreased; also recorded: significantly decreased | - ^c (No effect (REC20 > 30 μM)) | not mouse CAR | agonists | 0.617 ± 0.138 µM | significantly inhibited CAR activation by artemisinin | - ^c (No effect (REC20 > 30 μM)) | 0.846 µM and 0.846 ± 0.394 µM | showed CAR inverse agonistic activity
